Assay [1] is described as follows: nonspecific flux increase, KCNQ1-free cells – parental CHO cells, counter-screen for KCNQ1 potentiator project (AID 493006;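 active = duplicate-averaged activation above buffer control mean plus 5 SD of those controls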;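 for activation: fluorescence ratio of max minus min over baseline after K+ and Tl+ depolarization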). The note with it: parental CHO-K1 cells, FluxOR thallium flux, at 10 µM; stronger effect = higher value. The method in brief: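 Material: parental CHO-K1 cells, FluxOR dye-loaded; Also added: Potassium/thallium depolarization pulse; Schedule: overnight 37 °C plating, 90 min dye, 20 min dark compound; Signal: kinetic FluxOR fluorescence, 10 s baseline, 110 s after stimulus.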
For orientation: The purpose of a counterscreen is to sort out artefacts and off-target activity.

In assay [2] the target is Potassium voltage-gated channel subfamily KQT member 1 (Homo sapiens) (UniProt P51787). Description: enhancement of KCNQ1 channel thallium flux – FluxOR thallium flux, CHO cells, duplicates, confirmation (AID 493007).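 For outcome: cells depolarized by a potassium plus thallium sulfate stimulus after compound.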 Particulars: KCNQ1 cell line, FluxOR thallium flux fluorescence, at 10 µM; stronger effect = higher value, % of reference activator effect, buffer zero. A digest of the protocol:
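System: KCNQ1-expressing CHO cell line; technique: kinetic thallium influx fluorescence with FluxOR dye, 10 s baseline, 110 s post-stimulus; timing: dye 90 min then compound 20 min, both at room temperature; controls: buffer-only wells as 0% and R-L3 activator as 100%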

The target of assay [3] is Potassium voltage-gated channel subfamily KQT member 2 (Rattus norvegicus) (UniProt O88943). Description: KCNQ2 thallium flux enhancement – KCNQ2-CHO-K1 cells, selectivity assay for KCNQ1 potentiator project (AID 493009;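 active = mean duplicate potentiation above the buffer control mean plus 5 SD of buffer wells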;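 note: assay conditions were tuned for KCNQ1 rather than KCNQ2 modulators; signal is max minus min fluorescence divided by baseline after thallium stimulus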). The note with it: FluxOR thallium flux fluorescence, at 10 µM; stronger effect = higher value, scaled: buffer 0, activator control 100.
Assay [4] has as its target Potassium voltage-gated channel subfamily KQT member 1 (Homo sapiens) (UniProt P51787). Nature of the assay: KCNQ1 activators by electrophysiology – IonWorks patch clamp, KCNQ1-CHO cells, orthogonal assay for KCNQ1 potentiator project, confirmation (AID 493184;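 active = current rise at least 3 SD above the untreated control mean in each of two repeat wells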;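 for current potentiation: percent change of the same well's current before compound addition so 0% = no change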). Particulars: automated patch clamp current, at 10 µM; stronger effect = higher value. A digest of the protocol: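 Test system: KCNQ1-expressing CHO cells. Medium: pH 7.4 external bath. Probe or stimulus: voltage step from -90 mV holding to +40 mV, 2,000 ms. Compound: 10 µM final, single point. Detection: automated perforated-patch electrophysiology. Read-out: percent current increase versus pre-compound level. Repeats: two replicates.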

This is an account of results in PubChem BioAssay.

Activity calls are given as the source filed them.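 Rule for the calls, unless noted: active = potentiation averaged over duplicate wells exceeding buffer-only control mean by more than 3 SD; inactive = the rest.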

Sequence of Potassium voltage-gated channel subfamily KQT member 1 (Homo sapiens) (P51787 whole entry, looked up): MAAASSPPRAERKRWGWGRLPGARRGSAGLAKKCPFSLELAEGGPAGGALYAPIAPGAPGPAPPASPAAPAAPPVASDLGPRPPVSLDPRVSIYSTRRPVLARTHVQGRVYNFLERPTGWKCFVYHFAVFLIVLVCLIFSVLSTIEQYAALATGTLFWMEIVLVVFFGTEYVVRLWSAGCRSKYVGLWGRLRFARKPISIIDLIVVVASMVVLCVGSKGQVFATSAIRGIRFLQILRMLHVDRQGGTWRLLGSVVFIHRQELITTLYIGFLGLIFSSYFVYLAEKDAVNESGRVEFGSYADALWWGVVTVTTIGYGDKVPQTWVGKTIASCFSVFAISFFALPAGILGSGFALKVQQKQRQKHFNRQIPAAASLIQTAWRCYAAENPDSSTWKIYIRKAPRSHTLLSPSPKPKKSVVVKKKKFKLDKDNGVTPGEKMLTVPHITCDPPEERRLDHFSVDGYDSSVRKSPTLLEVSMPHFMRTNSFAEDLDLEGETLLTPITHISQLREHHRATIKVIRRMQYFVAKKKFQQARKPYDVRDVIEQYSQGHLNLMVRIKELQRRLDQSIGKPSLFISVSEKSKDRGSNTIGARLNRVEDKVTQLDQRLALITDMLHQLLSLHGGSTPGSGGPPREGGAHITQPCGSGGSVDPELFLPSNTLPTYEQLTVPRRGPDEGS
Sequence of Potassium voltage-gated channel subfamily KQT member 2 (Rattus norvegicus) (O88943 whole entry, looked up): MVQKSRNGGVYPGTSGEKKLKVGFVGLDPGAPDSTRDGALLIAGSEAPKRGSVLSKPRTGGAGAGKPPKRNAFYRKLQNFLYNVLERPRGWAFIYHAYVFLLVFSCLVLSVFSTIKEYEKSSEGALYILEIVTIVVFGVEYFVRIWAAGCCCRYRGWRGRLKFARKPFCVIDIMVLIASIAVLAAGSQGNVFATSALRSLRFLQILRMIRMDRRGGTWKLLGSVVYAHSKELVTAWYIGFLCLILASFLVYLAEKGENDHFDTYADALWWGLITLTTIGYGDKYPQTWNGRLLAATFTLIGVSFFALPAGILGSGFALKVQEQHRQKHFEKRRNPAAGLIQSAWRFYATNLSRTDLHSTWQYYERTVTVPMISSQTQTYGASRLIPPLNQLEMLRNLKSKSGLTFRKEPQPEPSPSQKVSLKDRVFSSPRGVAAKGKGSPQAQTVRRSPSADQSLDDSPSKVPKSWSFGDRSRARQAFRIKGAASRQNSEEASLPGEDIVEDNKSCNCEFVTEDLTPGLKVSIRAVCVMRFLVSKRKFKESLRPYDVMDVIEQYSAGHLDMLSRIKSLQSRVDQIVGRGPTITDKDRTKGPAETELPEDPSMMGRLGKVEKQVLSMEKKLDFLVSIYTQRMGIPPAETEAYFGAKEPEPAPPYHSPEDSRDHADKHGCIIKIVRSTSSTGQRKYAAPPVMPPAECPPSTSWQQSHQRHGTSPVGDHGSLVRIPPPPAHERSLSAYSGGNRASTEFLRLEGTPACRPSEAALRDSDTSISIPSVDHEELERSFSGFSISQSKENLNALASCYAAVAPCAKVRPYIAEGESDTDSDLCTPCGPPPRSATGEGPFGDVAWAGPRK

As to `CC(C)(C)NC(=O)C(=O)NNC(=O)COc1ccc(Br)cc1`, the activation in assay [1] is 227% (active). The results for the potentiation in assay [2] and in assay [3] were 53% (active) and 215% (active), respectively. Besides, in assay [4], the result was inactive.
For `CCOC(=O)Cc1csc(NC(=S)NC(=O)c2ccc(F)cc2)n1`, the result in assay [1], in assay [2], in assay [3] and in assay [4] was inactive.
With `NNC(=O)c1sccc1OCc1ccc(Cl)cc1Cl`, the outcome in assay [1], in assay [2], in assay [3] and in assay [4] was inactive.
For `CCCCCCCCCCCCC/C=C/[C@@H](O)[C@@H](N)CO`, in assay [1], the activation was 406% (active). Besides, the potentiation in assay [2] is 218% (active); in assay [3] it was 414% (active). For the same compound, the result in assay [4] was inactive.
For the compound `O=C(NC(=S)Nc1ccccc1Cl)c1cncc(Br)c1`, the outcome in assay [1], in assay [2], in assay [3] and in assay [4] was inactive.
For `COC(=O)C1=NN(C(=O)c2ccc(Cl)cc2)C(O)(c2ccccc2)C1` (stereo not given), the activation in assay [1] is 426% (active). The potentiation was 150% (active) in assay [2] and 392% (active) in assay [3]. Besides, in assay [4], the result was inactive.
Take `O=C(NC1CC1)C1=NOC(CNc2ncc(C(F)(F)F)cc2Cl)C1` (stereo not given): the outcome in assay [1], in assay [2], in assay [3] and in assay [4] was inactive.
With `S=c1[nH]c2cc(-c3ccccc3)ccc2o1`, the activation in assay [1] is 306% (active). Further, the potentiation in assay [2] is 89.5% (active); in assay [3] it was 318% (active). The result in assay [4] was inactive.
Turning to `Cc1cccc(CNC(=O)C2CCCN(c3nn4c(=O)cc(C)nc4s3)C2)c1` (stereo not given), the result in assay [1], in assay [2], in assay [3] and in assay [4] was inactive.
As for `Cc1noc(C)c1S(=O)(=O)Nc1ccc(C#N)cc1`, the result in assay [1], in assay [2], in assay [3] and in assay [4] was inactive.
On to `COc1ccc(/C(O)=C2/C(=O)C(=O)N(CCCN(C)C)C2c2ccc(Cl)cc2)cc1OC` (stereo not given), for which the result in assay [1], in assay [2], in assay [3] and in assay [4] was inactive.
Regarding `CCN=C1SC(CC(=O)Nc2ccccc2OCC)C(=O)N1CC` (stereo not given), the outcome in assay [1], in assay [2], in assay [3] and in assay [4] was inactive.
Take `COc1cccc2sc(Nc3nnc(-c4ccccc4Cl)o3)nc12`: the result in assay [1], in assay [3] and in assay [4] was inactive. In addition, the potentiation in assay [2] was 112% (active).
For the compound `O=C(c1ccccc1NS(=O)(=O)c1ccc(Br)cc1)N1CCOCC1`, in assay [1], the activation was 306% (active). The potentiation in assay [2] is 112% (active); in assay [3], 326% (active). Also, in assay [4], the result was inactive.
With `O=C(NC(=S)Nc1ccccc1)c1csnn1`, in assay [1], the activation was 588% (active). The potentiation is 260% (active) in assay [2] and 642% (active) in assay [3]. For the same compound, the outcome in assay [4] was inactive.
The like results for `CCSc1nc(=S)cc(C)[nH]1` were, in that order, 340% (active), 172% (active), 388% (active) and “inactive”.
Consider `COc1ccc(C(=O)N2CCC(n3nccc3NC(=O)C3CCOC3)CC2)cc1` (stereo not given), for which the outcome in assay [1], in assay [2], in assay [3] and in assay [4] was inactive.
Regarding `C=C[C@@]1(C)CC(=O)[C@]2(O)[C@@]3(C)[C@@H](O)CCC(C)(C)[C@@H]3[C@H](OC(C)=O)[C@H](O)[C@@]2(C)O1`, the result in assay [1], in assay [2], in assay [3] and in assay [4] was inactive.
For the compound `O=c1ccc(N=Nc2ccccc2)ccc1O`, the activation in assay [1] is 322% (active). For the same compound, the potentiation in assay [2] was 138% (active); in assay [3] it was 430% (active). Also, in assay [4], the outcome was inactive.
In the case of `O=C(CCC(=O)N1CCOc2ccc(Cl)cc21)NCCCN1CCN(c2ccccc2F)CC1`, the outcome in assay [1], in assay [2], in assay [3] and in assay [4] was inactive.
As to `CC(/C=C1\SC(=S)N(NS(=O)(=O)c2ccc(C)cc2)C1=O)=C\c1ccccc1`, in assay [1], the activation was 507% (active). The potentiation in assay [2] was 424% (active); in assay [3], 666% (active). Also, the outcome in assay [4] was inactive.
As to `OC(c1cc(C(F)(F)F)nc2c(Cl)cc(Cl)cc12)C1CCCCN1` (stereo not given), the outcome in assay [1], in assay [2], in assay [3] and in assay [4] was inactive.
On to `CCCCN(CCCC)c1ccc(C(=O)c2ccccc2C(=O)O)c(O)c1`, for which the activation in assay [1] is 212% (active). For the same compound, the figures for the potentiation in assay [2] and in assay [3] were 51.5% (active) and 182% (active), respectively. Moreover, the current potentiation in assay [4] is 15.1% (active).
For the compound `Cc1cc(N=Cc2cc(Br)ccc2O)no1`, in assay [1], the activation was 144% (active). Further, the result in assay [2], in assay [3] and in assay [4] was inactive.
Turning to `CCN(c1ccccc1)S(=O)(=O)c1ccc(OC)c(OC)c1`, in assay [1], the activation is 167% (active). The results for the potentiation in assay [2] and in assay [3] were 150% (active) and 162% (active), respectively. The outcome in assay [4] was inactive.
Turning to `CCCCn1c(SCC(N)=O)nc2ccc(N3CCOCC3)cc2c1=O`, the outcome in assay [1], in assay [2], in assay [3] and in assay [4] was inactive.
Take `O=C(NC(=S)N1CCN(c2ccc(C(F)(F)F)cc2[N+](=O)[O-])CC1)c1cccs1`: the activation in assay [1] is 176% (active). The potentiation in assay [2] is 75% (active); in assay [3], 215% (active). Also, in assay [4], the outcome was inactive.
In the case of `CCCS(=O)(=O)c1c(S(=O)(=O)CCC)c2c(C(N)=O)cccn2c1C(=O)c1ccc(F)cc1`, the result in assay [1], in assay [2], in assay [3] and in assay [4] was inactive.
As to `O=C(NC(=S)N1CCCCCC1)c1ccc(Cl)cc1Cl`, in assay [1], the activation is 148% (active). For the same compound, the outcome in assay [2] and in assay [4] was inactive. For the same compound, the potentiation in assay [3] was 158% (active).
Take `Cc1cc(OCC(=O)NNC(=O)c2cnccn2)cc(C)c1Cl`: the activation in assay [1] is 200% (active). Moreover, the results for the potentiation in assay [2] and in assay [3] were 22% (active) and 279% (active), respectively. In addition, the result in assay [4] was inactive.
